In ChEMBL document CHEMBL1139348, “Identification and optimization of a novel inhibitor of mitochondrial calpain 10” (J Med Chem, 2009):
Calls of active or inactive are those of the source. No cut-off for these calls is given here. Where a SMILES comes first, the peptide text is derived from it. The star is where a group is joined. X1 = COc1ccc(S*)cc1; SEt = CCS*

Key:
[1] = Inhibition of calpain-10 in rabbit mitochondrial matrix fractions by spectrofluorimetry; design: species or system Oryctolagus cuniculus
In short: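 Matrix fraction from Percoll/sucrose-purified rabbit renal cortical mitochondria, stored at -80°C. Matrix added to activity buffer, then inhibitor at various concentrations and sLLVY-AMC (50 µM); AMC hydrolysis followed spectrofluorometrically under linear conditions. IC50 from means of at least 3 separate experiments.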

Oryctolagus cuniculus [2] = organism: Oryctolagus cuniculus; assay: Inhibition of calpain-10 in rabbit mitochondrial matrix fractions at 1 uM preincubated for 5 mins by spectrofluorimetry
Oryctolagus cuniculus [3] = organism: Oryctolagus cuniculus; assay: Inhibition of calpain-10 in rabbit mitochondrial matrix fractions at 1 uM preincubated for 5 mins in presence of 1 mM dithiothreitol by spectrofluorimetry
In short: (§1)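 Rabbit renal mitochondrial matrix preincubated 15 min with inhibitor (1 µM), activity on sLLVY-AMC measured 5 min; then BME (1 mM) or DTT (1 mM) added for 5 min and AMC release monitored for another 5 min. Mean and SE, n ≥ 3.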

Oryctolagus cuniculus [4] = organism: Oryctolagus cuniculus; assay: Inhibition of calpain-10 in rabbit mitochondrial matrix fractions at 1 uM preincubated for 5 mins in presence of 1 mM beta-mercaptoethanol by spectrofluorimetry; in short: as §1

| IC50 [1] | SMILES | other results |
| --- | --- | --- |
| > 100000 nM | CSC[C@H](N)C(=O)N[C@@H](Cc1ccc(O)cc1)C(=O)NCC(=O)N[C@@H](C)C(=O)N[C@@H](CCCCN)C(=O)O (H-C(Me)YGAK-OH) | – |
| 2000 nM | CCSSC[C@H](N)C(=O)N[C@@H](Cc1ccc(O)cc1)C(=O)NCC(=O)N[C@@H](C)C(=O)N[C@@H](CCCCN)C(=O)O (H-C(SEt)YGAK-OH) | – |
| > 100000 nM | C[C@H](NC(=O)CNC(=O)[C@H](Cc1ccc(O)cc1)NC(=O)[C@@H](N)CS)C(=O)O (H-CYGA-OH) | – |
| 100 nM | C[C@H](NC(=O)CNC(=O)[C@H](Cc1ccc(O)cc1)NC(=O)[C@@H](N)CS)C(=O)N[C@@H](CCCCN)C(=O)O (H-CYGAK-OH) | inhibition (Oryctolagus cuniculus [2]): 90%; Activity (Oryctolagus cuniculus [3]): inactive; Activity (Oryctolagus cuniculus [4]): inactive |
| 4 nM | CCCC[C@@H](C=O)NC(=O)[C@H](CC(C)C)NC(=O)OCc1ccccc1 [CALPEPTIN] | – |

More lines, now with the values behind:

| SMILES | IC50 [1] | other results |
| --- | --- | --- |
| COc1ccc(SSC[C@H](N)C(=O)N[C@@H](Cc2ccc(O)cc2)C(=O)NCC(=O)N[C@@H](C)C(=O)N[C@@H](CCCCN)C(=O)O)cc1 (H-C(X1)YGAK-OH) | 60 nM | – |
| C[C@H](NC(=O)CNC(=O)[C@H](C)NC(=O)[C@@H](N)CS)C(=O)N[C@@H](CCCCN)C(=O)O (H-CAGAK-OH) | 2000 nM | – |
| CC(C)[C@H](NC(=O)[C@@H](N)CS)C(=O)NCC(=O)N[C@@H](C)C(=O)N[C@@H](CCCCN)C(=O)O (H-CVGAK-OH) | > 40000 nM | – |
| N=C(N)NCCC[C@H](NC(=O)CNC(=O)[C@H](Cc1ccc(O)cc1)NC(=O)[C@@H](N)CS)C(=O)N[C@@H](CCCCN)C(=O)O (H-CYGRK-OH) | 240 nM | – |
| N=C(N)NCCC[C@H](NC(=O)CNC(=O)[C@H](Cc1ccc(O)cc1)NC(=O)[C@@H](N)CS)C(=O)N[C@@H](CCCCN)C(=O)N[C@@H](CCCCN)C(=O)O (H-CYGRKK-OH) | 290 nM | – |
| C[C@H](NC(=O)CNC(=O)[C@@H](N)Cc1ccc(O)cc1)C(=O)N[C@@H](CCCCN)C(=O)O (H-YGAK-OH) | > 100000 nM | – |
